# What was measured:
# Rattus norvegicus [1] = assay: Volume of distribution in rat plasma when administered intravenously at a dose of 10 mg/kg; settings: in vivo, iv
# [2] = Maximum concentration achieved in rat plasma when administered intravenously at a dose of 10 mg/kg; assay type: ADME, organism-based; set-up: dose 10 mg/kg, route intravenous; settings: iv
# Outline: (§1)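 Male Fischer 344 rats dosed iv or ip at 10 mg/kg, or orally at 10 or 100 mg/kg; five rats per route and dose. Blood and brain taken from one rat per time point (0.25, 0.5, 1, 2, 4 h after iv/ip; 0.5, 1, 2, 4, 6 h after po). Plasma and brain homogenates derivatized, extracted, assayed by negative-ion chemical ionization GCMS (LOQ 100 pg/mL plasma, 1 ng/g brain).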
# [3] = Brain concentration after 6 hr at a dose of 10 mg/kg when administered perorally; settings: po
# [4] = Brain concentration after 6 hr at a dose of 100 mg/kg when administered perorally; settings: po
# [5] = Half-life in rat plasma when administered perorally at a dose of 10 mg/kg; assay type: ADME, organism-based; set-up: dose 10 mg/kg, route oral; settings: po
# Outline: (§2)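 Male Fischer 344 rats were dosed at 10 mg/kg iv, 10 mg/kg ip, or 10 or 100 mg/kg po, with five rats per route and dose. One rat was sampled for blood and brain at each time: 0.25, 0.5, 1, 2 and 4 h after iv/ip, and 0.5, 1, 2, 4 and 6 h after po. Plasma and brain homogenates were derivatized, extracted and quantified by negative-ion chemical ionization GCMS (LOQ 100 pg/mL plasma, 1 ng/g brain).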
# Rattus norvegicus [6] = assay: Area under curve was evaluated in rat plasma when administered perorally at a dose of 10 mg/kg for infinite hours; assay type: ADME, organism-based; set-up: time infinity, dose 10 mg/kg, route oral; settings: in vivo, po
# Outline: as §2
# [7] = Plasma concentration after 4 hr at a dose of 100 mg/kg when administered perorally; settings: po
# [8] = Maximum concentration achieved in rat plasma when administered intraperitoneally at a dose of 10 mg/kg; assay type: ADME, organism-based; set-up: dose 10 mg/kg, route intraperitoneal; settings: ip
# Outline: as §1
# [9] = Plasma concentration after 4 hr at a dose of 10 mg/kg when administered intravenously; settings: iv
# [10] = Clearance rate in rat plasma when administered intravenously at a dose of 10 mg/kg; assay type: ADME, organism-based; set-up: dose 10 mg/kg, route intravenous; settings: iv, read-out: Clp (converted)
# Outline: as §2
# [11] = Brain concentration after 1 hr at a dose of 10 mg/kg when administered perorally; settings: po
# [12] = Brain concentration after 2 hr at a dose of 10 mg/kg when administered intraperitoneally; settings: ip
# [13] = Plasma concentration after 1 hr at a dose of 10 mg/kg when administered intraperitoneally; settings: ip
# [14] = Plasma concentration after 2 hr at a dose of 10 mg/kg when administered intravenously; settings: iv
# [15] = Plasma concentration after 4 hr at a dose of 10 mg/kg when administered intraperitoneally; settings: ip
# [16] = Brain concentration after 4 hr at a dose of 10 mg/kg when administered perorally; settings: po
# [17] = Time of maximum concentration achieved in rat plasma when administered perorally at a dose of 100 mg/kg; assay type: ADME, organism-based; set-up: dose 100 mg/kg, route oral; settings: po
# Outline: as §1
# in vivo = settings: plasma, ip, 10 mg/kg
# [18] = Plasma concentration after 0.5 hr at a dose of 10 mg/kg when administered intravenously; settings: iv
# [19] = Plasma concentration after 2 hr at a dose of 100 mg/kg when administered perorally; settings: po
# Rattus norvegicus [20] = assay: Bioavailability was evaluated in rat plasma when administered intravenously at a dose of 10 mg/kg; <Tr>; assay type: ADME, organism-based; settings: in vivo, iv
# [21] = Brain concentration after 2 hr at a dose of 10 mg/kg when administered intravenously; settings: iv
# [22] = Brain concentration after 4 hr at a dose of 10 mg/kg when administered intravenously; settings: iv
# [23] = Volume of distribution in rat plasma when administered intraperitoneally at a dose of 10 mg/kg; settings: ip
# Rattus norvegicus [24] = assay: Area under curve was evaluated in rat plasma when administered intraperitoneally at a dose of 10 mg/kg for 4 or 6 hours; assay type: ADME, organism-based; set-up: dose 10 mg/kg, route intraperitoneal; settings: in vivo, ip
# Outline: as §2
# [25] = Plasma concentration after 6 hr at a dose of 10 mg/kg when administered perorally; settings: po
# Rattus norvegicus [26] = assay: Area under curve was evaluated in rat plasma when administered intravenously at a dose of 10 mg/kg for infinite hours; assay type: ADME, organism-based; set-up: time infinity, dose 10 mg/kg, route intravenous; settings: in vivo, iv
# Outline: as §2
# [27] = Brain concentration after 1 hr at a dose of 10 mg/kg when administered intraperitoneally; settings: ip
# [28] = Plasma concentration after 0.5 hr at a dose of 10 mg/kg when administered intraperitoneally; settings: ip
# [29] = Maximum concentration achieved in rat plasma when administered perorally at a dose of 100 mg/kg; assay type: ADME, organism-based; set-up: dose 100 mg/kg, route oral; settings: po
# Outline: as §1
# [30] = Maximum concentration achieved in rat brain when administered perorally at a dose of 10 mg/kg; assay type: ADME, organism-based; set-up: dose 10 mg/kg, route oral; settings: po
# Outline: as §1
# Rattus norvegicus [31] = assay: Area under curve was evaluated in rat brain when administered intraperitoneally at a dose of 10 mg/kg for infinite hours; assay type: ADME, organism-based; set-up: time infinity, dose 10 mg/kg, route intraperitoneal; settings: in vivo, ip
# [32] = Plasma concentration after 0.5 hr at a dose of 100 mg/kg when administered perorally; settings: po
# [33] = Brain concentration after 4 hr at a dose of 100 mg/kg when administered perorally; settings: po
# [34] = Brain concentration after 4 hr at a dose of 10 mg/kg when administered intraperitoneally; settings: ip
# Rattus norvegicus [35] = assay: Area under curve was evaluated in rat plasma when administered intravenously at a dose of 10 mg/kg for 4 or 6 hours; assay type: ADME, organism-based; set-up: dose 10 mg/kg, route intravenous; settings: in vivo, iv
# Outline: as §2
structure (smiles),measurement,setting,value
N[C@](CC1c2ccccc2Oc2ccccc21)(C(=O)O)[C@H]1C[C@@H]1C(=O)O,Vd,Rattus norvegicus [1],0.83 L/kg
same,Cmax,[2],12000 ng/mL
same,concentration at 6 h,[3],4.8 ng/g
same,concentration at 6 h,[4],29.6 ng/g
same,half-life,[5],2.64 h
same,AUC,Rattus norvegicus [6],284 ng·h/mL
same,concentration at 4 h,[7],95.5 ng/mL
same,Cmax,[8],14300 ng/mL
same,concentration at 4 h,[9],35.9 ng/mL
same,clearance,[10],19.8 mL/min/kg
same,concentration at 1 h,[11],2.1 ng/g
same,concentration at 2 h,[12],202 ng/g
same,concentration at 1 h,[13],4570 ng/mL
same,concentration at 2 h,[14],845 ng/mL
same,concentration at 4 h,[15],39.9 ng/mL
same,concentration at 4 h,[16],7.4 ng/g
same,Tmax,[17],1 h
same,concentration at 0.25 h,in vivo,14300 ng/mL
same,concentration at 0.5 h,[18],5970 ng/mL
same,concentration at 2 h,[19],420 ng/mL
same,Bioavailabiility,Rattus norvegicus [20],<Tr>
same,concentration at 2 h,[21],177 ng/g
same,concentration at 4 h,[22],145 ng/g
same,Vd,[23],0.49 L/kg
same,AUC,Rattus norvegicus [24],12700 ng·h/mL
same,concentration at 6 h,[25],17.5 ng/mL
same,AUC,Rattus norvegicus [26],8400 ng·h/mL
same,concentration at 1 h,[27],235 ng/g
same,concentration at 0.5 h,[28],10700 ng/mL
same,Cmax,[29],475 ng/mL
same,Cmax,[30],7.4 ng/g
same,AUC,Rattus norvegicus [31],1790 ng·h/mL
same,concentration at 0.5 h,[32],197 ng/mL
same,concentration at 4 h,[33],20.1 ng/g
same,concentration at 4 h,[34],149 ng/g
same,AUC,Rattus norvegicus [35],8370 ng·h/mL
